How the values were obtained:
[1] = Inhibition of Escherichia coli dUTPase
[2] = Antiproliferative activity against human HeLaS3 cells at 30 uM after 72 hrs by crystal violet assay; assay type: functional, HeLa S3
In short: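 HeLa S3 cells grown in RPMI1640 with 10% FBS, seeded at 1500 cells/well and left 24 h at 37 °C, 5% CO2. Compound (1–100 μM) or DMSO vehicle added, then 72 h incubation. Growth read by crystal violet staining, OD540. […] Average of three independent assays.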

[3] = Potentiation of antiproliferative activity of FdUrd against human HeLaS3 cells assessed as compound concentration causing 50% reduction in 1 uM FdUrd T/C value after 24 hrs by crystal violet assay; assay type: functional, cell-based, HeLa S3
In short: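 HeLa S3 cells seeded at 1500 cells/well and pre-incubated 24 h. Compound (1–100 μM) or DMSO added together with FdUrd (1 μM) for 24 h. Thymidine (30 μM) then added for a further 48 h. Crystal violet read-out at OD540. EC50 is the concentration that halves the FdUrd T/C (%), taken from the curve. Mean of three independent assays ± SD.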

[4] = molecular target: T1, Deoxyuridine 5'-triphosphate nucleotidohydrolase, mitochondrial (Homo sapiens, UniProt P33316); test: Inhibition of human dUTPase assessed as production of [5-3H]dUMP from [5-3H]dUTP after 15 mins measured by HPLC analysis
T1 sequence (P33316 whole entry): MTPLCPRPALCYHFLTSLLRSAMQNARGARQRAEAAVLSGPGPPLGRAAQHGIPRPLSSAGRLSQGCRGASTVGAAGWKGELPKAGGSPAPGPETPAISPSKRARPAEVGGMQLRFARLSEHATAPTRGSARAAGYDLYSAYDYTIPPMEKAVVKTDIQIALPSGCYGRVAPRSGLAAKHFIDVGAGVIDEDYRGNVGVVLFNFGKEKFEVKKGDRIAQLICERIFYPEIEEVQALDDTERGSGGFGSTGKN

MX1 [5] = test: Antitumor activity against human MX1 cells xenografted in Balb/c-A JcL-nu mouse assessed as decrease in tumor volume at 300 mg/kg/day, po for 14 days measured on day 15 relative to control (reference value: 11.4 +/- 3.74); assay type: functional
In short: (§1)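 Five-week-old Balb/cA JcL-nu mice given sc MX-1 tumor fragments (~2 mm) by trocar. Treatment for 14 days: 5-FU 15 mg/kg/day by osmotic-pump continuous infusion, and/or oral compound. Vehicle was 2.5% DMA, 2.5% Tween 80, 10% Cremophor, 0.5% HPMC. Tumor size and body weight measured twice weekly. TV = length × width² × 0.5. RTV = TV day 15/day 0. IR = (1 − treated/control mean RTV) × 100.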

MX1 [6] = test: Potentiation of antitumor activity of 5-Fu against human MX1 cells xenografted in Balb/c-A JcL-nu mouse assessed as tumor volume at 300 mg/kg/day, po for 14 days measured on day 15 (reference value: 2048 +/- 693.7 mm3); assay type: functional; in short: as §1
Mus musculus = test: Toxicity in Balb/c-A JcL-nu mouse bearing human MX1 cells assessed as decrease in body weight at 300 mg/kg/day, po administered for 15 days and co-treated with 5-Fu; assay type: organism-based; design: route oral; conditions: in vivo, 336 h, in the assay text read “for 14 days” for “for 15 days”; in short: as §1
MX1 [7] = test: Potentiation of antitumor activity of 5-Fu against human MX1 cells xenografted in Balb/c-A JcL-nu mouse assessed as tumor growth inhibition at 300 mg/kg/day, po for 14 days measured on day 15 relative to control; assay type: functional; conditions: read-out: GI; in short: as §1
MX1 [8] = test: Antitumor activity against human MX1 cells xenografted in Balb/c-A JcL-nu mouse assessed as tumor growth inhibition at 300 mg/kg/day, po for 14 days measured on day 15 relative to control; assay type: functional; conditions: read-out: GI; in short: as §1
[9] = Tmax in Balb/c-A mouse at 50 mg/kg, po in a solution containing 2.5% DMA, 2.5% Tween 80 and 10% cremophor EL; assay type: ADME, organism-based; design: dose 50 mg/kg, route oral; conditions: in vivo
In short: (§2)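 Male Balb/c-A mice aged 6–9 weeks (n = 2), single oral dose; plasma drug levels measured by UPLC.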

[10] = AUCt in Balb/c-A mouse at 50 mg/kg, po in a solution containing 2.5% DMA, 2.5% Tween 80 and 10% cremophor EL; assay type: ADME, organism-based; design: dose 50 mg/kg, route oral; conditions: plasma; in short: as §2
[11] = Antiproliferative activity against human HeLaS3 cells after 72 hrs by crystal violet assay; conditions: HeLa S3, 72 h
MX1 [12] = test: Antitumor activity against human MX1 cells xenografted in Balb/c-A JcL-nu mouse assessed as tumor volume at 300 mg/kg/day, po for 14 days measured on day 15 (reference value: 2048 +/- 693.7 mm3); assay type: functional; in short: as §1
[13] = Cmax in Balb/c-A mouse at 50 mg/kg, po in a solution containing 2.5% DMA, 2.5% Tween 80 and 10% cremophor EL; assay type: ADME, organism-based; design: dose 50 mg/kg, route oral; conditions: in vivo; in short: as §2
MX1 [14] = test: Potentiation of antitumor activity of 5-Fu against human MX1 cells xenografted in Balb/c-A JcL-nu mouse assessed as decrease in tumor volume at 300 mg/kg/day, po for 14 days measured on day 15 relative to control (reference value: 11.4 +/- 3.74); assay type: functional; in short: as §1
[15] = Half life in Balb/c-A mouse at 50 mg/kg, po in a solution containing 2.5% DMA, 2.5% Tween 80 and 10% cremophor EL; assay type: ADME, organism-based; design: dose 50 mg/kg, route oral; conditions: in vivo; in short: as §2
MX1 [16] = test: Antitumor activity against human MX1 cells xenografted in Balb/c-A JcL-nu mouse assessed as tumor growth inhibition at 15 mg/kg/day by continuous infusion for 14 days measured on day 15 relative to control; assay type: functional; conditions: read-out: GI
MX1 [17] = test: Antitumor activity against human MX1 cells xenografted in Balb/c-A JcL-nu mouse assessed as tumor volume at 15 mg/kg/day by continuous infusion for 14 days measured on day 15 relative to control (reference value: 11.4 +/- 3.74); assay type: functional
MX1 [18] = test: Antitumor activity against human MX1 cells xenografted in Balb/c-A JcL-nu mouse assessed as tumor volume at 15 mg/kg/day by continuous infusion for 14 days measured on day 15 (reference value: 2048 +/- 693.7 mm3); assay type: functional
In short: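 Five-week-old Balb/cA JcL-nu mice with MX-1 human breast carcinoma fragments (~2 mm) implanted sc by trocar, tumour maintained by sc serial transplantation. 5-FU given by continuous infusion via osmotic pump for 14 days; vehicle 2.5% DMA, 2.5% Tween 80, 10% Cremophor, 0.5% HPMC. Tumour size measured twice weekly; TV = length × width² × 0.5, read on day 15.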

[19] = Homo sapiens, HeLa S3, 24 h, read-out: EC50

SMILES	EC50 [3, 19] [µM]	IC50 [4] [µM]	other results
O=c1ccn([C@H]2C[C@H](O)[C@@H](COP(=O)(O)NP(=O)(O)OP(=O)(O)O)O2)c(=O)[nH]1	–	–	Ki [1]: 5000 nM
CC(C)(CCCOCn1ccc(=O)[nH]c1=O)NS(=O)(=O)c1ccccc1	5.1	–	T/C [2]: 96%; EC50 ([3]; hela s3): Dose-dependent effect
O=c1ccn([C@H]2C[C@H](O)[C@@H](COP(=O)(O)CP(=O)(O)OP(=O)(O)OCc3ccccc3)O2)c(=O)[nH]1	–	–	Ki [1]: 300 nM
O=c1ccn(COCCOS(=O)(=O)NS(=O)(=O)c2ccccc2)c(=O)[nH]1	–	3.1	EC50 ([3]; hela s3): Not Active
COc1cc(C)ccc1S(=O)(=O)NC(C)(C)CCCOCn1ccc(=O)[nH]c1=O	14.1	19.5	–
COc1cccc(S(=O)(=O)NC(C)(C)CCCOCn2ccc(=O)[nH]c2=O)c1	1.1	1.2	–
COc1ccc(S(=O)(=O)NC(C)(C)CCCOCn2ccc(=O)[nH]c2=O)cc1	14.9	18.2	–
CC(C)(CCCOCn1ccc(=O)[nH]c1=O)NS(=O)(=O)c1ccccc1Cl	7.93	9.4	–
CC(C)(CCCOCn1ccc(=O)[nH]c1=O)NS(=O)(=O)c1cccc(Cl)c1	3.96	4.5	–
CC(C)(CCCOCn1ccc(=O)[nH]c1=O)NS(=O)(=O)c1ccc(Cl)cc1	4.97	5.7	–
CC(C)(CCCOCn1ccc(=O)[nH]c1=O)NS(=O)(=O)c1cccc(OCC2CC2)c1	0.18	0.035	–
CC(C)(NS(=O)(=O)CCCOCn1ccc(=O)[nH]c1=O)c1cccc(OCC2CC2)c1	0.45	0.34	–
C[C@@H](NS(=O)(=O)CCCOCn1ccc(=O)[nH]c1=O)c1cccc(OCC2CC2)c1	0.066	0.04	–
C[C@H](NS(=O)(=O)CCCOCn1ccc(=O)[nH]c1=O)c1cccc(OCC2CC2)c1	4.15	2.5	–
C[C@@H](NS(=O)(=O)CCCOCn1ccc(=O)[nH]c1=O)c1ccc(F)c(OCC2CC2)c1	0.075	0.021	Ratio (MX1 [5]): 14.9; Activity (MX1 [6]): 299.7 mm3; Activity (Mus musculus): Non-toxic; inhibition in vivo at 300 mg/kg/day (MX1 [7]): 83%; inhibition in vivo at 300 mg/kg/day (MX1 [8]): -30.9%; Tmax [9]: 30 min; AUC(0-t) [10]: 24.9 µM·h; IC50 [11]: 28.3 µM; Activity (MX1 [12]): 2698 mm3; Cmax [13]: 15.1 µM; Ratio (MX1 [14]): 1.94; half-life [15]: 84 min
CC(C)(C)[Si](C)(C)OCCOCn1ccc(=O)[nH]c1=O	–	100	–
O=c1ccn(COCCOC(c2ccccc2)(c2ccccc2)c2ccccc2)c(=O)[nH]1	–	> 100	–
CC(NS(=O)(=O)CCCOCn1ccc(=O)[nH]c1=O)c1cccc(OCC2CC2)c1 (racemic)	0.14	0.062	–
O=c1[nH]cc(F)c(=O)[nH]1 [FLUOROURACIL]	–	–	inhibition in vivo at 15 mg/kg/day (MX1 [16]): 20%; Ratio (MX1 [17]): 9.13; Activity (MX1 [18]): 1645 mm3

From ChEMBL document CHEMBL2057196, “Discovery of a novel class of potent human deoxyuridine triphosphatase inhibitors remarkably enhancing the antitumor activity of thymidylate synthase inhibitors” (J Med Chem, 2012)
